Rtt109 HAT inh: C. albicans Rtt109 histone acetyltransferase inhibition. actives 0.16% (n = 330,000). Q5AAJ8. AID 540336. purified Rtt109/Vps75, ThioGlo CoA-SH fluorescence, 4 h. inhibition, % at 34.9 µM;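 active = inhibition of at least 50% in every replicate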
Target sequence (Q5AAJ8 whole entry, looked up): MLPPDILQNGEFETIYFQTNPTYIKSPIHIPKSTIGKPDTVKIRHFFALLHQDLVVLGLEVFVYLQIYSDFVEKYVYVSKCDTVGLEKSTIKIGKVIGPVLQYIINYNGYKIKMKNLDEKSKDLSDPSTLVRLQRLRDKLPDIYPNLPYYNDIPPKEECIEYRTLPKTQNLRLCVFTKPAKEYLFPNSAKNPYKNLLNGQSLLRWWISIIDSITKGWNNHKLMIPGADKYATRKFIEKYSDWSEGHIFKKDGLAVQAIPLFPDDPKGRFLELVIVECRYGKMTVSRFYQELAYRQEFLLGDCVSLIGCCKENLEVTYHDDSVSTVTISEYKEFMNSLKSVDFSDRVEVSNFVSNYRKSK
CAL PDZ FP-1: blocks peptide binding to the human CAL PDZ domain. Q9HD26. purified CAL PDZ, TMR-peptide fluorescence polarization, 1 h. inhibition, % at 24.9 µM. actives 0.92% (n = 300,000);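 active = mean inhibition of at least 30% with at least half of replicates also reaching 30%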
CAL PDZ FP-2: inhibitors of human CAL PDZ peptide binding; purified CAL PDZ, TMR-peptide fluorescence polarization, 1 h; inhibition, % at 20 µM; actives 0.02% (n = 330,000); AID 504414;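 active = highest replicate inhibition of at least 40%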
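Assay system – tagged CAL PDZ protein CerCALP, purified · Timing – 1 h at RT · Compound – single point, 20 µM · Measured by – fluorescence polarization from S- and P-plane intensities, G-factor corrected · Evaluation – inhibition from polarization loss · Probe or stimulus – TMR reporter peptide T*-PRC34 · Buffer or medium – pH 7.4 phosphate-saline buffer, reducing agent, detergent, IgG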
ALR H2O2 inh: human ALR oxidase inhibition via reduced H2O2; AID 485317; purified ALR, DTT oxidation, H2O2 HRP-luminol luminescence; actives 3.8% (n = 290,000); inhibition, % (test concentration not listed);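 active = mean replicate inhibition above about 79%, with every replicate also reaching it, limit read from the data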
Target sequence (P55789 whole entry, looked up): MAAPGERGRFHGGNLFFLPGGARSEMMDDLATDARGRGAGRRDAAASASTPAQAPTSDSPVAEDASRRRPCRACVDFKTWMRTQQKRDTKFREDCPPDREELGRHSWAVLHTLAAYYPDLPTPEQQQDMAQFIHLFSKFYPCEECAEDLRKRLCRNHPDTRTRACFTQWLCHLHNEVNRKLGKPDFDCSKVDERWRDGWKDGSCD
DYRK1A inh: Dyrk1A (rat) kinase inhibition | Q63470 | ADP-Glo luminescence, NFATc1 peptide | inhibition, % at 12.5 µM | actives 0.43% (n = 310,000); in the data active = inhibition above about 50%
Large screens that a line does not name were inactive. Most compounds without a hit are left out; they make up all but 4.3% or so of the library.

CN1CCN(CCCNC(=O)c2ccc3c(c2)N(Cc2ccccc2)CCS3)CC1	ALR H2O2 inh 99
COc1ccc(CCNS(=O)(=O)c2ccc(-n3cnnn3)cc2)cc1OC	CAL PDZ FP-1 active
Cn1nnnc1SCC(=O)Nc1ccc(N2CCOCC2)cc1	none
O=C(NC1CCCCNC1=O)c1ccccc1 (stereo not drawn)	none (no result: DYRK1A inh)
Cc1cc2nc(-c3ccc(SCC(=O)N4CCN(C(=O)c5ccco5)CC4)nc3)[nH]c2cc1C	ALR H2O2 inh 98.7 (no result: CAL PDZ FP-2)
Cn1c(N)c(C(=O)COC(=O)CC(NC(=O)c2ccccc2Cl)c2ccccc2)c(=O)n(C)c1=O (stereo not drawn)	none (no result: CAL PDZ FP-2)
CCCCCNCC(=O)Nc1cccc(C(=O)Nc2cccc(C(F)(F)F)c2)c1	none
CCN1CCN(c2ccc(N=Cc3ccc(O)cc3O)cc2)CC1	ALR H2O2 inh 99
CC(C)C(=O)N(Nc1nc2ccccc2s1)C(=O)C(C)C	none
Cc1cnc(CNC(=O)c2ccc(OC3CCN(C(=O)C4CC4)CC3)cc2)cn1	none
O=C(Cc1c(C(=O)O)[nH]c2ccccc12)NCCN1CCN(c2cccc(Cl)c2)CC1	CAL PDZ FP-1 62, ALR H2O2 inh 88
COc1ncnc2c1NC(=O)CS2	none
COC(=O)c1ccc(C(=O)OC)c(NC(=S)N2CCCC(CO)C2)c1 (stereo not drawn)	none
COc1ccc(C(=O)NCc2nnc(SCC(=O)Nc3ccccc3OC)n2C)cc1	none
COc1ccc(/C=N/NC(=O)c2ccc(C)nc2)cc1O	ALR H2O2 inh 97 (no result: CAL PDZ FP-1)
COc1cc(/C=N/n2cnnc2)ccc1OC(=O)c1ccncc1	ALR H2O2 inh 98.2 (no result: CAL PDZ FP-2)
CCCn1nc(NS(=O)(=O)c2ccccc2[N+](=O)[O-])c2cc3ccccc3nc21	none (no result: CAL PDZ FP-1)
Cc1csc(=Nc2cccnc2)n1CC1CCCCC1	ALR H2O2 inh 98.6
CN(C)c1nc(-c2cn(CCC#N)c3ccccc23)cs1	none
C=CCc1ccccc1Oc1cc(OC)nc(N)n1	none (no result: ALR H2O2 inh)
Cc1cc(C)c(C)c(S(=O)(=O)N2C(=S)NC(=O)C2C(C)C)c1C (stereo not drawn)	ALR H2O2 inh 96
Cc1ccc(NC(=O)c2cccc(Oc3ccc([N+](=O)[O-])cc3)c2)c(C(=O)O)c1	ALR H2O2 inh 97
Cn1cnnc1SCc1ccc(C(=O)N/N=C(\CCC(=O)O)c2ccc(C(C)(C)C)cc2)cc1	ALR H2O2 inh 98
COc1ccc(OC)c(NC(=O)C2CC(/C=C/c3ccccc3)=NO2)c1 (stereo not drawn)	none
CC(=O)Oc1ccc2c(=O)c(Oc3ccccc3)c(C)oc2c1OC(C)=O	ALR H2O2 inh 100
CCOC(=O)C1Nc2ccc(C(=O)O)cc2C2C=CCC12 (stereo not drawn)	CAL PDZ FP-1 44 (no result: CAL PDZ FP-2)
CCN1CCN(C(c2ccccc2)c2nnnn2Cc2ccccc2)CC1 (stereo not drawn)	none
N#C/C(=C\c1c[nH]c2ccccc12)C(=O)NC1CCCC1	ALR H2O2 inh 96 (no result: CAL PDZ FP-2)
O=C(COc1ccccc1[N+](=O)[O-])N/N=C/c1ccc(O)c([N+](=O)[O-])c1	none
COc1ccc(N2CCN(C(=O)c3nc4nc(C)cc(C)n4n3)CC2)cc1	none (no result: DYRK1A inh)
O=C(CCn1cncn1)N1CCCC(N2CCN(c3ccc(F)cc3)CC2)C1 (stereo not drawn)	none
CN(C)c1ccc(NC(=O)CN2CCN(c3ccc(F)cc3)CC2)cc1	none
CCn1c2ccccc2c2cc(/C(C)=N/O)ccc21	ALR H2O2 inh 98
O=C(Nc1cccc(F)c1)NC1(C(=O)N2CCOCC2)CCCCC1	none
CCOc1ccc(Br)cc1S(=O)(=O)Nc1cccc(S(=O)(=O)N2CCOCC2)c1	none (no result: CAL PDZ FP-1, ALR H2O2 inh)
S=C(N=Nc1ccccc1)NNc1ccccc1	ALR H2O2 inh 99
N#CCC(=O)Nc1ccc(C(=O)OCC(=O)NNC(=O)c2ccc(Cl)cc2)cc1	none
COc1cc(C(=O)OCCN2CCOCC2)ccc1O	ALR H2O2 inh 96
CC(Nc1ccc(F)cc1F)C(=O)NC(=O)NC1CCCCC1 (stereo not drawn)	none
CCN(CCO)C(=O)c1ccc2nc(Cc3cccc(Cl)c3)oc2c1	none (no result: ALR H2O2 inh)
CC(=O)Oc1ccc(C(=O)c2ccccc2)c(OC(C)=O)c1	ALR H2O2 inh 98
Cc1[nH]n(C)c(=O)c1C(=O)c1c(-c2ccccc2Cl)noc1C	ALR H2O2 inh 85 (no result: CAL PDZ FP-1)
Cc1cccc(C)c1NC(=O)CSc1nnc(C)c(=O)[nH]1	none
CN1CCN(NC(=O)CN2C(=O)/C(=C/c3c(Cl)cccc3Cl)SC2=S)CC1	none (no result: ALR H2O2 inh)
NS(=O)(=O)c1cccc(NC(=O)CSc2nc3ccccc3c(=O)n2CCCN2CCOCC2)c1	none (no result: ALR H2O2 inh)
Cn1cc(Br)c(C(=O)NNC(=O)c2cccc(Br)c2)n1	none (no result: ALR H2O2 inh)
Cc1ccc(NC2CCCN(C(=O)CCN3CCOCC3)C2)cc1C (stereo not drawn)	ALR H2O2 inh 98.6
COc1cccc2cc(C(=O)N(Cc3ccccc3)CC3CCCO3)c(=O)oc12 (stereo not drawn)	CAL PDZ FP-1 43.2
CSc1sc(C(=O)NC(=O)NCc2ccncc2)c(C)c1-c1ccon1	none
CCOC(=O)c1c(C)c(C(=O)NCC2CCCO2)c(C)n1CC (stereo not drawn)	none (no result: CAL PDZ FP-1)
CCc1ccc(C(=O)/C=C/Nc2ccc(S(=O)(=O)Nc3cnc4ccccc4n3)cc2)cc1	none
COC(=O)c1ccc(CSCC(=O)Nc2ccccc2)cc1	ALR H2O2 inh 92.0
COc1ccc(C(=O)OCC(=O)Nc2c(C)n(C)n(-c3ccccc3)c2=O)cc1	none (no result: CAL PDZ FP-1, ALR H2O2 inh)
COc1cccc(-c2ccnc3[nH]n(-c4ccccc4)c(=O)c23)c1	CAL PDZ FP-1 67
Cc1[nH]c2ccccc2c1CCO	none
CCNc1ccc(S(=O)(=O)N(C)C)cc1NCC(=O)Nc1ccccc1F	ALR H2O2 inh 99
Cc1ccc(/C(O)=C2/C(=O)C(=O)OC2c2ccc(Cl)cc2)cc1 (stereo not drawn)	ALR H2O2 inh 92.1
COc1ccc(C(=O)Nc2ccnn2C2CCN(C(=O)C3CCOC3)CC2)cc1 (stereo not drawn)	none
O=C(COC(=O)/C=C/c1ccc(Cl)cc1Cl)NCc1ccco1	none (no result: DYRK1A inh)
COc1cccc(-n2cnc3cccc(N)c32)c1	ALR H2O2 inh 87.1
CC(=O)Nc1cccc(NC(=O)CSc2ccc(C(F)(F)F)cc2[N+](=O)[O-])c1	none
CCn1c(SCC(=O)Nc2ccc(C)cc2)nc(O)cc1=O	ALR H2O2 inh 99 (no result: CAL PDZ FP-1)
CCCCNC(=O)CS(=O)Cc1nc(-c2ccc(C)cc2)oc1C (stereo not drawn)	ALR H2O2 inh 99 (no result: CAL PDZ FP-1)
Cc1ccc(C(=O)N/C(=C\c2ccco2)C(=O)NCCN2CCOCC2)cc1	none (no result: ALR H2O2 inh)
Nc1nc(SCC(=O)Nc2cccc(F)c2)n[nH]1	none
O=c1cc(CO)oc(C(Nc2ccccn2)c2ccc(F)cc2)c1O (stereo not drawn)	ALR H2O2 inh 97.7
Clc1ccc(/C=N/Nc2ncnc3nc[nH]c23)cc1	ALR H2O2 inh 93.1
O=C1N/C(=N/O)S/C1=C/c1cccc([N+](=O)[O-])c1	none
CCn1cnc2cc(NCc3cccs3)ccc21	ALR H2O2 inh inconclusive
CCOC(=O)c1cc2c(=O)n3cccc(C)c3nc2n(Cc2ccco2)c1=NC(=O)c1ccccc1	ALR H2O2 inh 89.4
CCCS(=O)(=O)c1nc(S(=O)(=O)c2ccc(C)cc2)c(NCCCN2CCCC2=O)s1	CAL PDZ FP-1 42
O=C(Nc1ccc(-c2csc(Nc3cccc(C(F)(F)F)c3)n2)cc1)c1ccccc1	none

Screening data: PubChem, Broad Institute
